According to ChEMBL document CHEMBL1828575, “Design, synthesis and antiproliferative activities of biarylolefins based on polyhydroxylated and carbohydrate scaffolds” (Eur J Med Chem, 2011):

Experiments:
Assay type in all cases: functional
MDA-MB-435 [1] = assay: Antitumor activity against human MDA-MB-435 cells after 48 hrs by SRB assay; conditions: MDA-MB-435, 48 h
In short: (§1)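 NCI60 panel in RPMI 1640 with 5% FBS and 2 mM L-glutamine. Cells were plated at 5000–40,000/well by doubling time, held 24 h, then time-zero plates were TCA-fixed. Five concentrations (10-fold or half-log dilutions of DMSO stocks) were applied for 48 h at 37 °C, 5% CO2. Cells were fixed with cold TCA (10% final adherent, 16% suspension) and stained with 0.4% SRB. Bound dye was dissolved in 10 mM Tris and read at 515 nm. GI50, TGI and LC50 were calculated per line.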

OVCAR-4 = assay: Antitumor activity against human OVCAR4 cells after 48 hrs by SRB assay; conditions: OVCAR-4, 48 h; in short: as §1
HCT-116 = assay: Antitumor activity against human HCT116 cells after 48 hrs by SRB assay; conditions: HCT-116, 48 h; in short: as §1
SF-268 = assay: Cytotoxicity against human SF268 cells assessed as cellular growth at 10 uM after 48 hrs by SRB assay
In short: (§2)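 NCI-60 panel lines grown in RPMI 1640 with 5% FBS and 2 mM L-glutamine. Plated at 5000–40,000 cells/well and preincubated 24 h at 37 °C, 5% CO₂, with time-zero plates fixed in TCA. Compounds, dissolved in DMSO and diluted in medium, were applied for 48 h. Cells were TCA-fixed (10% final for adherent, 16% for suspension) and stained with 0.4% SRB in 1% acetic acid. Dye was solubilised in 10 mM Tris base and read at 515 nm; growth was expressed as a percentage of untreated control.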

SNB-75 [2] = assay: Cytotoxicity against human SNB75 cells assessed as cellular growth at 10 uM after 48 hrs by SRB assay; in short: as §2
SK-MEL-28 = assay: Antitumor activity against human SK-MEL-28 cells after 48 hrs by SRB assay; conditions: SK-MEL-28, 48 h
In short: (§3)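 NCI60 panel cells grown in RPMI 1640 with 5% FBS and 2 mM L-glutamine, plated at 5000–40,000 cells/well and preincubated 24 h at 37 °C, 5% CO₂. Compound was added from DMSO at five concentrations, 10-fold or 1/2 log dilutions, then incubated 48 h.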

HL-60(TB) = assay: Antitumor activity against human HL-60(TB) cells after 48 hrs by SRB assay; conditions: HL-60, 48 h
In short: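 NCI60 screen: cells grown in RPMI 1640 with 5% FBS and 2 mM L-glutamine, plated at 5000–40,000 cells/well by doubling time, preincubated 24 h at 37 °C with 5% CO2. Compounds were diluted from DMSO stocks and given for 48 h, at five concentrations for dose response. A time-zero plate was TCA-fixed. Cells were TCA-fixed, stained with 0.4% SRB and read at 515 nm, with growth expressed relative to untreated controls.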

EKVX = assay: Antitumor activity against human EKVX cells after 48 hrs by SRB assay; in short: as §1
Malme-3M = assay: Antitumor activity against human MALME-3M cells after 48 hrs by SRB assay; in short: as §1
KM12 = assay: Antitumor activity against human KM12 cells after 48 hrs by SRB assay; conditions: KM12, 48 h; in short: as §1
U-251 = assay: Antitumor activity against human U251 cells after 48 hrs by SRB assay; conditions: U-251, 48 h; in short: as §3
NCI/ADR-RES [3] = assay: Antitumor activity against human NCI/ADR-RES cells after 48 hrs by SRB assay; in short: as §1
OVCAR-3 [4] = assay: Cytotoxicity against human OVCAR3 cells assessed as cellular growth at 10 uM after 48 hrs by SRB assay; in short: as §2
SNB-75 [5] = assay: Antitumor activity against human SNB75 cells after 48 hrs by SRB assay; conditions: SNB-75, 48 h; in short: as §3
LOX IMVI = assay: Antitumor activity against human LOXIMVI cells after 48 hrs by SRB assay; in short: as §1
M14 = assay: Cytotoxicity against human M14 cells assessed as cellular growth at 10 uM after 48 hrs by SRB assay
In short: (§4)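 NCI60 single-dose screen of cells in RPMI 1640 with 5% FBS and 2 mM L-glutamine, preincubated 24 h at 37 °C, 5% CO₂. Cells were then exposed 48 h to compound added from DMSO stock. TCA-fixed, stained with 0.4% SRB in 1% acetic acid, dye solubilised in 10 mM Tris base and read at 515 nm. Growth is given as percent of untreated control.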

MDA-MB-435 [6] = assay: Cytotoxicity against human MDA-MB-435 cells assessed as cellular growth at 10 uM after 48 hrs by SRB assay; in short: as §2
DU-145 = assay: Cytotoxicity against human DU145 cells assessed as cellular growth at 10 uM after 48 hrs by SRB assay; in short: as §4
NCI/ADR-RES [7] = assay: Cytotoxicity against human NCI/ADR-RES cells assessed as cellular growth at 10 uM after 48 hrs by SRB assay; in short: as §2
CAKI-1 = assay: Cytotoxicity against human Caki1 cells assessed as cellular growth at 10 uM after 48 hrs by SRB assay; in short: as §4
NCI-H460 = assay: Cytotoxicity against human NCI-H460 cells assessed as cellular growth at 10 uM after 48 hrs by SRB assay; in short: as §2
OVCAR-8 = assay: Antitumor activity against human OVCAR8 cells after 48 hrs by SRB assay; conditions: OVCAR-8, 48 h; in short: as §1
OVCAR-3 [8] = assay: Antitumor activity against human OVCAR3 cells after 48 hrs by SRB assay; conditions: OVCAR-3, 48 h; in short: as §1
[9] = read-out: LC50 (the source's name)
[10] = read-out: pLC50 (the source's name) (converted)

COc1cc(/C(=C2\O[C@@H]([C@H]3COC(C)(C)O3)[C@H]3OC(C)(C)O[C@@H]23)c2ccc3ccccc3c2)cc(OC)c1OC
GI50 (MDA-MB-435 [1]): 3.61 µM | TGI (MDA-MB-435 [1]): 17.5 µM | CC50 (MDA-MB-435 [1]; [9]): > 100 µM | GI50 (OVCAR-4; read-out: GI50): 2.82 µM | CC50 (OVCAR-4; [9]): > 100 µM | TGI (OVCAR-4; read-out: TGI): 6.02 µM | GI50 (OVCAR-4; read-out: pGI50 (converted)): 14.1 µM | CC50 (OVCAR-4; [10]): > 100 µM | TGI (OVCAR-4; read-out: pTGI (converted)): 11 µM | GI50 (HCT-116): 2.51 µM | LC50 (concentration giving 50% net cell kill) (HCT-116): 20.6 µM | TGI (HCT-116): 5.7 µM | Activity (SF-268): -16.94% | Activity (SNB-75 [2]): 41.12% | LC50 (50% lethal concentration) (SK-MEL-28): > 100 µM | GI50 (SK-MEL-28; read-out: GI50): 2.86 µM | TGI (SK-MEL-28; read-out: TGI): 96.5 µM | GI50 (SK-MEL-28; read-out: pGI50 (converted)): 2.88 µM | CC50 (SK-MEL-28; [10]): > 100 µM | TGI (SK-MEL-28; read-out: pTGI): > 100 µM | GI50 (HL-60(TB); read-out: GI50): 74.9 µM | CC50 (HL-60(TB); [9]): > 100 µM | TGI (HL-60(TB); read-out: TGI): > 100 µM | GI50 (HL-60(TB); read-out: pGI50 (converted)): 74.1 µM | CC50 (HL-60(TB); [10]): > 100 µM | TGI (HL-60(TB); read-out: pTGI (converted)): > 100 µM | GI50 (EKVX; read-out: GI50): 5.59 µM | CC50 (EKVX; [9]): > 100 µM | TGI (EKVX; read-out: TGI): > 100 µM | GI50 (EKVX; read-out: pGI50 (converted)): 5.62 µM | CC50 (EKVX; [10]): > 100 µM | TGI (EKVX; read-out: pTGI): > 100 µM | GI50 (Malme-3M): 2.07 µM | LC50 (concentration killing 50% of cells present at time zero) (Malme-3M): > 100 µM | TGI (Malme-3M): 5.59 µM | GI50 (KM12): 6 µM | LC50 (KM12): > 100 µM | TGI (KM12): > 100 µM | GI50 (U-251): 3.12 µM | TGI (U-251): 11.8 µM | CC50 (U-251; [9]): > 100 µM | GI50 (NCI/ADR-RES [3]): 4.26 µM | LC50 (NCI/ADR-RES [3]): > 100 µM | TGI (NCI/ADR-RES [3]): 22.3 µM | Activity (OVCAR-3 [4]): -6.76% | GI50 (SNB-75 [5]): 2.89 µM | TGI (SNB-75 [5]): 7.44 µM | CC50 (SNB-75 [5]; [9]): > 100 µM | GI50 (LOX IMVI): 3.39 µM | TGI (LOX IMVI): 19.8 µM | CC50 (LOX IMVI; [9]): > 100 µM | Activity (M14): 62.78% | Activity (MDA-MB-435 [6]): 26.19% | Activity (DU-145): 2.86% | Activity (NCI/ADR-RES [7]): 25.91% | Activity (CAKI-1): 38.73% | Activity (NCI-H460): 43.38% | GI50 (OVCAR-8; read-out: GI50): 3.69 µM | CC50 (OVCAR-8; [9]): > 100 µM | TGI (OVCAR-8; read-out: TGI): > 100 µM | GI50 (OVCAR-8; read-out: pGI50 (converted)): 4.37 µM | CC50 (OVCAR-8; [10]): > 100 µM | TGI (OVCAR-8; read-out: pTGI): > 100 µM | GI50 (OVCAR-3 [8]): 2.39 µM | TGI (OVCAR-3 [8]): 5.67 µM | CC50 (OVCAR-3 [8]; [9]): 21.7 µM
